Measured values from ChEMBL document CHEMBL1134952, “Dual NK(1) antagonists--serotonin reuptake inhibitors as potential antidepressants. Part 2: SAR and activity of benzyloxyphenethyl piperazine derivatives” (Bioorg Med Chem Lett, 2002).
pIC50: −log10 of the molar value. Activity calls are given as the source filed them. No cut-off for these calls is given here.

Columns and labels:
[1] = target: T1, Substance-P receptor (Homo sapiens, UniProt P25103); experiment: Binding affinity against human Tachykinin receptor 1 expressed in CHO cells using [3H]-substance P as the radioligand; format: cell-based
T1 sequence (P25103 whole entry): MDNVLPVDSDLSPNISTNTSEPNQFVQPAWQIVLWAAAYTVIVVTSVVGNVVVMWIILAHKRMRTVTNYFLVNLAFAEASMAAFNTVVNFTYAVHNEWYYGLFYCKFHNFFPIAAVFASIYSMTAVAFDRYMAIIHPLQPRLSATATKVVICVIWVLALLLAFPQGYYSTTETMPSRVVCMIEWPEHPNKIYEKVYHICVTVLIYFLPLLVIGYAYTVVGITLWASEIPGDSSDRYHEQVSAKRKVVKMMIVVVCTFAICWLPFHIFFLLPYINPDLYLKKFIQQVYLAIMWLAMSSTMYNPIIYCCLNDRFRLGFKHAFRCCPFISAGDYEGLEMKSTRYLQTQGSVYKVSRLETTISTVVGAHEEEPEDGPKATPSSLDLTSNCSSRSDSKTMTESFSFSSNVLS

[2] = target: Sodium-dependent serotonin transporter (Rattus norvegicus, UniProt P31652); experiment: Binding affinity against Serotonin transporter in rat cerebral cortex using [3H]paroxetine binding assay.; format: tissue-based
Sodium-dependent serotonin transporter, sequence (P31652 whole entry): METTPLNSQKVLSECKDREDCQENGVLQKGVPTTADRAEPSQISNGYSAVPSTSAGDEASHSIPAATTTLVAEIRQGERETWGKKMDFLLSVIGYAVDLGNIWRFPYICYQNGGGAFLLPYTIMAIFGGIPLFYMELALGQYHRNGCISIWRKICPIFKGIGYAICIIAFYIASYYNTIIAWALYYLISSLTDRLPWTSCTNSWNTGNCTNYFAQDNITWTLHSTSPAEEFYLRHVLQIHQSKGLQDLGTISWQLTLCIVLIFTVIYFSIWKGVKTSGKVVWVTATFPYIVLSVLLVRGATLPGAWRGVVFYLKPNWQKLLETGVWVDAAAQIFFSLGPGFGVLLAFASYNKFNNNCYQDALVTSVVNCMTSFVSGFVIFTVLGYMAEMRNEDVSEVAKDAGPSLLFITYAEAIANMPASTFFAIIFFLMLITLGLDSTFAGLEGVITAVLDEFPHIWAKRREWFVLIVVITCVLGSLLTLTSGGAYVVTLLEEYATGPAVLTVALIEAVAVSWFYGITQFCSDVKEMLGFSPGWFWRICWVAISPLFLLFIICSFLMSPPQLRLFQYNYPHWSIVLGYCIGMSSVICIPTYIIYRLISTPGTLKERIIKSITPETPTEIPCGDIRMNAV
Outline: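 Rat cerebral cortex membranes, […] protein, incubated 120 min at 25 °C in 50 mM Tris–HCl pH 7.4 with 2 mM MgCl2 and 0.05 nM radioligand. Nonspecific binding taken as the residual binding with excess imipramine present.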

[3] = target: T1, Substance-P receptor; experiment: Binding affinity against human Tachykinin receptor 1 expressed in CHO cells using [3H]-substance P as the radioligand; less than 50% inhibition at 10e-5 M; format: cell-based
[4] = system: Cavia porcellus; experiment: Oral dose required attenuate by 99% the duration of vocalizations in the isolation-induced guinea pig pup by vocalization test; format: functional
[5] = system: Gerbillinae; experiment: Dose required to decrease by 45% the duration of the foot-tapping, indicating efficacious central blockade of NK1 receptors; format: functional
[6] = system: Rattus norvegicus; experiment: Intraperitoneal dose required to increase extracellular 5-HT levels to 250% in the frontal cortex of freely moving rats by using intracerebral microdialysis.; format: functional
[7] = system: Cavia porcellus; experiment: Oral dose required attenuate by 50% the duration of vocalizations in the isolation-induced guinea pig pup by vocalization test; format: functional

Compound	pIC50 [1]	pIC50 [2]	further results
Fc1cc(COCC(c2ccccc2)N2CCNCC2)cc(C(F)(F)F)c1 (configuration not stated)	7.90	7.80	–
COc1c(Br)cc(Br)cc1COCC(c1ccccc1)N1CCNCC1 (configuration not stated)	8.10	8.20	–
COc1ccc(C(COCc2cc(C(F)(F)F)cc(C(F)(F)F)c2)N2CCNCC2)cc1 (configuration not stated)	7.30	7.00	–
Clc1cc(Cl)cc(COC[C@@H](c2ccccc2)N2CCNCC2)c1	7.60	7.90	–
Clc1cccc(COCC(c2ccccc2)N2CCNCC2)c1 (configuration not stated)	6.40	8.10	–
Fc1cc(F)cc(COCC(c2ccccc2)N2CCNCC2)c1 (configuration not stated)	6.70	9.10	–
CC(C)(C)c1cc(COCC(c2ccccc2)N2CCNCC2)cc(C(C)(C)C)c1 (configuration not stated)	–	6.00	–
COc1ccccc1C(COCc1cc(C(F)(F)F)cc(C(F)(F)F)c1)N1CCNCC1 (configuration not stated)	8.20	6.60	–
FC(F)(F)c1cc(COCC(c2cccc(Cl)c2)N2CCNCC2)cc(C(F)(F)F)c1 (configuration not stated)	8.80	6.60	–
Brc1cc(Br)cc(COC[C@@H](c2ccccc2)N2CCNCC2)c1	7.90	7.50	–
Clc1cc(Cl)cc(COC[C@H](c2ccccc2)N2CCNCC2)c1	8.50	8.60	–
CNCCC(Oc1ccc(C(F)(F)F)cc1)c1ccccc1 (configuration not stated)	–	–	Log IC50 [3]: inactive
CC(C)c1cccc(C(COCc2cc(C(F)(F)F)cc(C(F)(F)F)c2)N2CCNCC2)c1 (configuration not stated)	7.40	6.50	–
Fc1cccc(C(COCc2cc(C(F)(F)F)cc(C(F)(F)F)c2)N2CCNCC2)c1F (configuration not stated)	8.50	6.50	–
Brc1cc(I)cc(COCC(c2ccccc2)N2CCNCC2)c1 (configuration not stated)	8.90	7.60	–
Fc1ccccc1C(COCc1cc(C(F)(F)F)cc(C(F)(F)F)c1)N1CCNCC1 (configuration not stated)	8.30	6.70	–
FC(F)(F)c1cc(COCC(c2ccccc2)N2CCNCC2)cc(C(F)(F)F)c1 (configuration not stated)	8.30	6.60	–
COc1cccc(C(COCc2cc(C(F)(F)F)cc(C(F)(F)F)c2)N2CCNCC2)c1 (configuration not stated)	9.00	6.70	–
Brc1cc(Br)cc(COC[C@H](c2ccccc2)N2CCNCC2)c1	8.50	8.00	Dose [4]: 3.5e-05 M/kg; Dose [5]: 3.2e-05 M/kg; Dose [6]: 3.2e-05 M/kg; Dose [7]: 1e-05 M/kg
Fc1ccc(C(COCc2cc(C(F)(F)F)cc(C(F)(F)F)c2)N2CCNCC2)cc1 (configuration not stated)	7.00	6.80	–
FC(F)(F)c1cc(COCC(c2ccccc2Cl)N2CCNCC2)cc(C(F)(F)F)c1 (configuration not stated)	8.80	6.70	–
FC(F)(F)c1cc(COCC(c2ccc(Cl)c(Cl)c2)N2CCNCC2)cc(C(F)(F)F)c1 (configuration not stated)	8.30	6.70	–
Cc1cc(C)cc(COCC(c2ccccc2)N2CCNCC2)c1 (configuration not stated)	7.60	–	–
